The AUC(0-t) is the area under the concentration-time curve up to a stated or last time point. As a reminder, the AUC(0-inf) is total exposure, with the tail of the curve extrapolated.

Common to all, as to assay type: ADME, organism-based
Data set [1] in a line: AUC (0 to last) in ICR mouse liver at 80 mg/kg, po administered as single dose. Further details: dose 80 mg/kg, time 0 - last, route oral.
Data set [2] in a line: AUC (0 to infinity) in ICR mouse liver at 80 mg/kg, po administered as single dose. Further details: dose 80 mg/kg, route oral, time infinity.
Data set [3] in a line: Ratio of AUC (0 to infinity) in ICR mouse liver to plasma at 80 mg/kg, po administered as single dose. As to conditions: liver and plasma, read-out: Ratio AUC.
Data set [4] can be described thus: Apparent volume of distribution in ICR mouse plasma at 80 mg/kg, po administered as single dose. To be noted: read-out: Vz/F. The essentials:
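Male ICR mice, 7 weeks old, 23–28 g, received a single intragastric 80 mg/kg dose in DD water (100 μL/20 g). […] Cmax and Tmax came from the concentration–time curves; t1/2 = ln2/kel; AUC by linear trapezoidal rule extrapolated to infinity; MRT = AUMC/AUC.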

Each structure is given as a SMILES string.

Consider `O=c1c2ccc(OCc3ccc(OC(F)(F)F)cc3)cc2[nH]c2cc(F)cc(F)c12`, for which the AUC(0-t) in data set [1] worked out at 20400 ng·h/mL.

Turning to `O=c1c2ccc(OCc3cccc(OC(F)(F)F)c3)cc2[nH]c2cc(F)cc(F)c12`, the AUC(0-inf) in data set [2] worked out at 19300 ng·h/mL.

Compound `O=c1c2ccc(OCc3cccc(C(F)(F)F)c3)cc2[nH]c2cc(F)cc(F)c12` yielded an AUC(0-t) in data set [1] of 11500 ng·h/mL.

As to `O=c1c2ccc(Oc3ccc(OC(F)(F)F)cc3)cc2[nH]c2cc(Cl)cc(F)c12`, the Kp in data set [3] stood at 112.

In the case of `O=c1c2cc(OCc3ccc(OC(F)(F)F)cc3)ccc2[nH]c2cc(F)cc(F)c12`, in data set [4], the Vd/F was 290 L/kg.

The record behind these values is ChEMBL document CHEMBL4602727, “Lead Optimization of Second-Generation Acridones as Broad-Spectrum Antimalarials” (J Med Chem, 2020).
